{"source": "ChEMBL document CHEMBL1629577", "about": "“Activity of T-705 in a hamster model of yellow fever virus infection in comparison with that of a chemically related compound, T-1106” (Antimicrob Agents Chemother, 2009)", "key": {"[1]": {"tested_on": "Yellow fever virus", "assay": "Antiviral activity against 10^2 CCID50 Yellow fever virus Jimenez infected in syrian golden hamster assessed as serum ALT level at 400 mg/kg/day, po administered daily for days started 1 day post viral challenge", "type": "functional"}, "[2]": {"tested_on": "Yellow fever virus", "assay": "Antiviral activity 10^2 CCID50 Yellow fever virus Jimenez infected in syrian golden hamster assessed as serum AST level at 100 mg/kg/day, po administered twice daily for 8 days started 4 hrs prior to viral infection", "type": "functional, organism-based"}, "[3]": {"tested_on": "Yellow fever virus", "assay": "Antiviral activity against 10^2 CCID50 Yellow fever virus Jimenez infected in syrian golden hamster assessed as serum AST level at 10 mg/kg/day, po administered twice daily for 8 days started 4 hrs prior to viral infection", "type": "functional, organism-based"}, "[4]": {"tested_on": "Yellow fever virus", "assay": "Antiviral activity against 10^2 CCID50 Yellow fever virus Jimenez infected in syrian golden hamster assessed as serum ALT level in non surviving animals at 400 mg/kg/day, po administered 4 days post viral infection", "type": "functional"}, "[5]": {"tested_on": "Yellow fever virus", "assay": "Antiviral activity against 10^2 CCID50 Yellow fever virus Jimenez infected in syrian golden hamster assessed as serum AST level in non surviving animals at 400 mg/kg/day, po administered 4 days post viral infection", "type": "functional"}, "[6]": {"tested_on": "Yellow fever virus", "assay": "Antiviral activity against 10^2 CCID50 Yellow fever virus Jimenez infected in syrian golden hamster assessed as mean day of death […] at 400 mg/kg/day, po administered twice daily for 8 days started 5 day post infection", "type": "functional"}, "[7]": {"tested_on": "Yellow fever virus", "assay": "Antiviral activity against 10^2 CCID50 Yellow fever virus Jimenez infected in syrian golden hamster assessed as serum ALT level in surviving animals at 400 mg/kg/day, po administered 5 days post viral infection", "type": "functional"}, "[8]": {"tested_on": "Yellow fever virus", "assay": "Antiviral activity against 10^2 CCID50 Yellow fever virus Jimenez infected in syrian golden hamster assessed as mean day of death […] at 100 mg/kg/day, po administered twice daily for 8 days started 4 hrs prior to viral infection relative to control", "type": "functional"}, "[9]": {"tested_on": "Yellow fever virus", "assay": "Antiviral activity against 10^2 CCID50 Yellow fever virus Jimenez infected in syrian golden hamster assessed as mean day of death […] at 400 mg/kg/day, po administered twice daily for 8 days started 3 day post infection", "type": "functional"}, "[10]": {"tested_on": "Yellow fever virus", "assay": "Antiviral activity against 10^2 CCID50 Yellow fever virus Jimenez infected in syrian golden hamster assessed as serum AST level at 200 mg/kg/day, po administered twice daily for 8 days started 4 hrs prior to viral infection", "type": "functional, organism-based"}, "[11]": {"tested_on": "Yellow fever virus", "assay": "Antiviral activity against 10^2 CCID50 Yellow fever virus Jimenez infected in syrian golden hamster assessed as serum AST level in non surviving animals at 400 mg/kg/day, po administered 5 days post viral infection", "type": "functional"}, "[12]": {"tested_on": "Yellow fever virus", "assay": "Antiviral activity against 10^2 CCID50 Yellow fever virus Jimenez infected in syrian golden hamster assessed as serum ALT level at 400 mg/kg/day, po administered daily for days started 4 day post viral challenge", "type": "functional"}, "[13]": {"tested_on": "Yellow fever virus", "assay": "Antiviral activity against Yellow fever virus 17D infected in African green monkey Vero cells assessed as reduction in virus yield", "type": "functional", "method_in_brief": "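Virus yield reduction in Vero cells infected with YFV 17D after compound exposure, with progeny virus titred by CCID50. The EC90 was averaged over separate experiments.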"}, "[14]": {"tested_on": "Yellow fever virus", "assay": "Antiviral activity against 10^2 CCID50 Yellow fever virus Jimenez infected in syrian golden hamster assessed as mean day of death […] at 400 mg/kg/day, po administered twice daily for 8 days started 4 hrs prior to viral infection relative to control", "type": "functional"}}, "note": "Calls of active or inactive are those of the source. The calls are words filed in the database; no cut-off is given here.", "data": [{"smiles": "NC(=O)c1nc(F)cnc1O", "note": "[FAVIPIRAVIR]", "values": [{"measurement": "Activity", "setting": "[1]", "value": 80, "unit": "IU/L"}, {"measurement": "Activity", "setting": "[2]", "value": "inactive"}, {"measurement": "Activity", "setting": "[3]", "value": "inactive"}, {"measurement": "Activity", "setting": "[4]", "value": 231, "unit": "IU/L"}, {"measurement": "Activity", "setting": "[5]", "value": 189, "unit": "IU/L"}, {"measurement": "Time", "setting": "[6]", "value": 6.8, "unit": "days"}, {"measurement": "Activity", "setting": "[7]", "value": 64, "unit": "IU/L"}, {"measurement": "Time", "setting": "[8]", "value": 7.1, "unit": "days"}, {"measurement": "Time", "setting": "[9]", "value": 7, "unit": "days"}, {"measurement": "Activity", "setting": "[10]", "value": "inactive"}, {"measurement": "Activity", "setting": "[11]", "value": 285, "unit": "IU/L"}, {"measurement": "Activity", "setting": "[12]", "value": 115, "unit": "IU/L"}, {"measurement": "EC90", "setting": "[13]", "value": 330, "unit": "µM"}, {"measurement": "Time", "setting": "[14]", "value": 6, "unit": "days"}]}]}
